From ChEMBL document CHEMBL4266027, “Cyanobufalins: Cardioactive Toxins from Cyanobacterial Blooms” (J Nat Prod, 2018)

Tests used:
[1] = system: Cardiac muscle cell; experiment: Toxicity in human inducible pluripotent stem cell derived cardiomyocytes assessed as change in beating amplitude at 8 nM after 24 hrs; assay type: cell-based; conditions: 0.008 µM
Method in brief: (§1)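 Human iPSC-derived cardiomyocytes (Cor.4U) were grown to stable beating cultures and monitored by impedance in real time with 20 s recordings. Compounds were given as a dilution series from 0.32 nM to 5 μM, dosed twice 24 h apart, with monitoring over 48 h. Beating amplitude was taken from each negative peak to the following positive peak and reported as % change.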

[2] = system: MES-SA/Dx5; experiment: Cytotoxicity against human MES-SA/Dx5 cells assessed as decrease in cell viability after 72 hrs by MTS assay; assay type: functional, cell-based; conditions: MES-SA/Dx5, 72 h
Method in brief: (§2)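 Cell proliferation assay using the MTS reagent. Compounds were tested as a dilution series, and EC50 values were derived from the concentration–response data.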

[3] = system: HCT-116; experiment: Cytotoxicity against human HCT116 cells assessed as decrease in cell viability after 72 hrs by MTS assay; assay type: functional, cell-based; conditions: HCT-116, 72 h; method in brief: as §2
[4] = system: Cardiac muscle cell; experiment: Toxicity in human inducible pluripotent stem cell derived cardiomyocytes assessed as change in beating amplitude at 1.6 nM after 48 hrs; assay type: cell-based; conditions: 0.0016 µM; method in brief: as §1
[5] = system: Cardiac muscle cell; experiment: Toxicity in human inducible pluripotent stem cell derived cardiomyocytes assessed as change in beating amplitude at 8 nM after 36 hrs; assay type: cell-based; conditions: 0.008 µM
Method in brief: (§3)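 Cor.4U hiPSC-derived cardiomyocytes grown to stable beating cultures, then monitored by impedance in RTCA Cardio plates with 20 s recordings. Compounds tested as a dilution series from 0.32 nM to 5 μM, dosed twice 24 h apart, followed over 48 h. Beating amplitude is taken from each negative peak to the next positive peak and reported as percent change.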

[6] = system: Cardiac muscle cell; experiment: Toxicity in human inducible pluripotent stem cell derived cardiomyocytes assessed as change in beating amplitude at 8 nM after 8 mins; assay type: cell-based; conditions: 0.008 µM; method in brief: as §3
[7] = system: Cardiac muscle cell; experiment: Toxicity in human inducible pluripotent stem cell derived cardiomyocytes assessed as change in beating amplitude at 1.6 nM after 33 mins; assay type: cell-based; conditions: 0.55 h, 0.0016 µM; method in brief: as §1
[8] = system: U-87 MG; experiment: Cytotoxicity against human U87MG cells assessed as decrease in cell viability after 72 hrs by MTS assay; assay type: functional, cell-based, U-87MG ATCC; method in brief: as §2
[9] = system: Cardiac muscle cell; experiment: Toxicity in human inducible pluripotent stem cell derived cardiomyocytes assessed as change in beating amplitude at 8 nM after 33 mins; assay type: cell-based; conditions: 0.55 h, 0.008 µM; method in brief: as §1
[10] = system: Cardiac muscle cell; experiment: Toxicity in human inducible pluripotent stem cell derived cardiomyocytes assessed as change in beating amplitude at 40 nM after 66 mins; assay type: cell-based; conditions: 1.1 h, 0.04 µM; method in brief: as §1
[11] = system: BXPC-3; experiment: Cytotoxicity against human BxPC3 cells assessed as decrease in cell viability after 72 hrs by MTS assay; assay type: functional, cell-based; conditions: BXPC-3, 72 h; method in brief: as §2
[12] = system: Cardiac muscle cell; experiment: Toxicity in human inducible pluripotent stem cell derived cardiomyocytes assessed as change in beating amplitude at 0.32 nM after 36 hrs; assay type: cell-based; conditions: 0.00032 µM; method in brief: as §1
[13] = system: MCF7; experiment: Cytotoxicity against human MCF7 cells assessed as decrease in cell viability after 72 hrs by MTS assay; assay type: functional, cell-based; conditions: MCF7, 72 h; method in brief: as §2
[14] = system: NCI-H1975; experiment: Cytotoxicity against human NCI-H1975 cells assessed as decrease in cell viability after 72 hrs by MTS assay; assay type: functional, cell-based; conditions: NCI-H1975, 72 h; method in brief: as §2
[15] = system: 786-0; experiment: Cytotoxicity against human 786-O cells assessed as decrease in cell viability after 72 hrs by MTS assay; assay type: functional, cell-based; conditions: 786-0, 72 h; method in brief: as §2
[16] = system: Cardiac muscle cell; experiment: Toxicity in human inducible pluripotent stem cell derived cardiomyocytes assessed as change in beating amplitude at 8 nM after 12 hrs; assay type: cell-based; conditions: 0.008 µM; method in brief: as §1
[17] = system: Cardiac muscle cell; experiment: Toxicity in human inducible pluripotent stem cell derived cardiomyocytes assessed as change in beating amplitude at 1.6 nM after 12 hrs; assay type: cell-based; conditions: 0.0016 µM; method in brief: as §1
[18] = system: Cardiac muscle cell; experiment: Toxicity in human inducible pluripotent stem cell derived cardiomyocytes assessed as change in beating amplitude at 8 nM after 4 hrs; assay type: cell-based; conditions: 0.008 µM; method in brief: as §3
[19] = system: Cardiac muscle cell; experiment: Toxicity in human inducible pluripotent stem cell derived cardiomyocytes assessed as change in beating amplitude at 40 nM after 48 hrs; assay type: cell-based; conditions: 0.04 µM; method in brief: as §1
[20] = system: Cardiac muscle cell; experiment: Toxicity in human inducible pluripotent stem cell derived cardiomyocytes assessed as change in beating amplitude at 0.32 nM after 48 hrs; assay type: cell-based; conditions: 0.00032 µM; method in brief: as §1
[21] = system: Cardiac muscle cell; experiment: Toxicity in human inducible pluripotent stem cell derived cardiomyocytes assessed as change in beating amplitude at 0.32 nM after 8 mins; assay type: cell-based; conditions: 0.00032 µM; method in brief: as §1
[22] = system: Cardiac muscle cell; experiment: Toxicity in human inducible pluripotent stem cell derived cardiomyocytes assessed as change in beating amplitude at 0.32 nM after 12 hrs; assay type: cell-based; conditions: 0.00032 µM; method in brief: as §1
[23] = system: CCRF S-180; experiment: Cytotoxicity against mouse S180 cells assessed as decrease in cell viability after 72 hrs by MTS assay; assay type: functional, cell-based; conditions: CCRF S-180, 72 h; method in brief: as §2
[24] = system: Cardiac muscle cell; experiment: Toxicity in human inducible pluripotent stem cell derived cardiomyocytes assessed as increase in beating amplitude at >40 nM; assay type: cell-based; method in brief: as §3
[25] = system: Cardiac muscle cell; experiment: Toxicity in human inducible pluripotent stem cell derived cardiomyocytes assessed as change in beating amplitude at 1.6 nM after 24 hrs; assay type: cell-based; conditions: 0.0016 µM; method in brief: as §1
[26] = system: MES-SA; experiment: Cytotoxicity against human MESSA cells assessed as decrease in cell viability after 72 hrs by MTS assay; assay type: functional, cell-based; method in brief: as §2
[27] = system: HepG2; experiment: Cytotoxicity against human HepG2 cells assessed as decrease in cell viability after 72 hrs by MTS assay; assay type: functional, cell-based; conditions: HepG2, 72 h; method in brief: as §2
[28] = system: HUVEC; experiment: Cytotoxicity against human HUVEC cells assessed as decrease in cell viability after 72 hrs by MTS assay; assay type: cell-based; method in brief: as §2
[29] = system: Cardiac muscle cell; experiment: Toxicity in human inducible pluripotent stem cell derived cardiomyocytes assessed as change in beating amplitude at 1.6 nM after 4 hrs; assay type: cell-based; conditions: 0.0016 µM; method in brief: as §1
[30] = system: Cardiac muscle cell; experiment: Toxicity in human inducible pluripotent stem cell derived cardiomyocytes assessed as change in beating amplitude at 8 nM after 48 hrs; assay type: cell-based; conditions: 0.008 µM; method in brief: as §3
[31] = system: Cardiac muscle cell; experiment: Toxicity in human inducible pluripotent stem cell derived cardiomyocytes assessed as change in beating amplitude at 1.6 nM after 8 mins; assay type: cell-based; conditions: 0.0016 µM; method in brief: as §1
[32] = system: Cardiac muscle cell; experiment: Toxicity in human inducible pluripotent stem cell derived cardiomyocytes assessed as change in beating amplitude at 0.32 nM after 33 mins; assay type: cell-based; conditions: 0.55 h, 0.00032 µM; method in brief: as §1
[33] = system: Cardiac muscle cell; experiment: Toxicity in human inducible pluripotent stem cell derived cardiomyocytes assessed as change in beating amplitude at 0.32 nM after 66 mins; assay type: cell-based; conditions: 1.1 h, 0.00032 µM; method in brief: as §1
[34] = system: Cardiac muscle cell; experiment: Toxicity in human inducible pluripotent stem cell derived cardiomyocytes assessed as change in beating amplitude at 0.32 nM after 4 hrs; assay type: cell-based; conditions: 0.00032 µM; method in brief: as §1
[35] = system: Cardiac muscle cell; experiment: Toxicity in human inducible pluripotent stem cell derived cardiomyocytes assessed as change in beating amplitude at 40 nM after 8 mins; assay type: cell-based; conditions: 0.04 µM; method in brief: as §1
[36] = system: Cardiac muscle cell; experiment: Toxicity in human inducible pluripotent stem cell derived cardiomyocytes assessed as change in beating amplitude at 40 nM after 33 mins; assay type: cell-based; conditions: 0.55 h, 0.04 µM; method in brief: as §1
[37] = system: Cardiac muscle cell; experiment: Toxicity in human inducible pluripotent stem cell derived cardiomyocytes assessed as change in beating amplitude at 1.6 nM after 66 mins; assay type: cell-based; conditions: 1.1 h, 0.0016 µM; method in brief: as §1
[38] = system: SK-OV-3; experiment: Cytotoxicity against human SKOV3 cells assessed as decrease in cell viability after 72 hrs by MTS assay; assay type: functional, cell-based; conditions: SK-OV-3, 72 h; method in brief: as §2
[39] = system: Cardiac muscle cell; experiment: Toxicity in human inducible pluripotent stem cell derived cardiomyocytes assessed as change in beating amplitude at 8 nM after 66 mins; assay type: cell-based; conditions: 1.1 h, 0.008 µM; method in brief: as §3
[40] = system: Cardiac muscle cell; experiment: Toxicity in human inducible pluripotent stem cell derived cardiomyocytes assessed as change in beating amplitude at 1.6 nM after 36 hrs; assay type: cell-based; conditions: 0.0016 µM; method in brief: as §1
[41] = system: Cardiac muscle cell; experiment: Toxicity in human inducible pluripotent stem cell derived cardiomyocytes assessed as change in beating amplitude at 0.32 nM after 24 hrs; assay type: cell-based; conditions: 0.00032 µM; method in brief: as §1

C[C@]12CC[C@H](O)C[C@H]1CC[C@@H]1[C@@H]2CC[C@]2(C)[C@@H](c3ccc(=O)oc3)CC[C@]12O [BUFALIN]
Activity [1]: -22% | EC50 [2]: 18 nM | EC50 [3]: 11 nM | Activity [4]: -10% | Activity [5]: 7.6% | Activity [6]: 2.8% | Activity [7]: -0.6% | EC50 [8]: 14 nM | Activity [9]: 3.1% | Activity [10]: -62% | EC50 [11]: 11 nM | Activity [12]: 62% | EC50 [13]: 42 nM | EC50 [14]: 13 nM | EC50 [15]: 7.5 nM | Activity [16]: 35% | Activity [17]: 8.9% | Activity [18]: 34% | Activity [19]: -84.3% | Activity [20]: 42% | Activity [21]: -3% | Activity [22]: 17% | EC50 [23]: > 20000 nM | Activity [24]: Toxic | Activity [25]: 4.3% | EC50 [26]: 28 nM | EC50 [27]: 35 nM | EC50 [28]: 12 nM | Activity [29]: 11% | Activity [30]: -32% | Activity [31]: 1.8% | Activity [32]: -2% | Activity [33]: -4.4% | Activity [34]: 12% | Activity [35]: 8.5% | Activity [36]: 21% | Activity [37]: -2.7% | EC50 [38]: 10 nM | Activity [39]: 10% | Activity [40]: -2.9% | Activity [41]: 32%
